Results reported in ChEMBL document CHEMBL1833903, “Isomeric acetoxy analogs of celecoxib and their evaluation as cyclooxygenase inhibitors” (Bioorg Med Chem Lett, 2011).
Active and inactive are the calls of the source. The calls are words filed in the database; no cut-off is given here.

system: Rattus norvegicus; assay: Antiinflammatory activity in rat assessed as inhibition of carrageenan-induced hind paw edema at 50 mg/kg, po measured after 3 hrs post dose; assay type: functional, organism-based; parameters: dose 50 mg/kg; conditions: not given
Method in brief: (§1)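 Male Sprague-Dawley rats; paw edema induced with carrageenan; test compound given orally at the stated dose. Edema inhibition read 3 h after dosing, as a mean of n = 4. ED50 values were derived where determined.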

SMILES | inhibition
CC(=O)Oc1cc(C)ccc1-c1cc(C(F)(F)F)nn1-c1ccc(S(N)(=O)=O)cc1 | inactive
CC(=O)Oc1ccc(-c2cc(C(F)(F)F)nn2-c2ccc(S(N)(=O)=O)cc2)cc1 | inactive
CC(=O)Oc1cc(-c2cc(C(F)(F)F)nn2-c2ccc(S(N)(=O)=O)cc2)ccc1C | inactive

target: T1, Prostaglandin G/H synthase 1 (Ovis aries, UniProt P05979); assay: Inhibition of ovine COX1 by enzyme immuno assay; conditions: not given
T1 sequence (P05979 whole entry): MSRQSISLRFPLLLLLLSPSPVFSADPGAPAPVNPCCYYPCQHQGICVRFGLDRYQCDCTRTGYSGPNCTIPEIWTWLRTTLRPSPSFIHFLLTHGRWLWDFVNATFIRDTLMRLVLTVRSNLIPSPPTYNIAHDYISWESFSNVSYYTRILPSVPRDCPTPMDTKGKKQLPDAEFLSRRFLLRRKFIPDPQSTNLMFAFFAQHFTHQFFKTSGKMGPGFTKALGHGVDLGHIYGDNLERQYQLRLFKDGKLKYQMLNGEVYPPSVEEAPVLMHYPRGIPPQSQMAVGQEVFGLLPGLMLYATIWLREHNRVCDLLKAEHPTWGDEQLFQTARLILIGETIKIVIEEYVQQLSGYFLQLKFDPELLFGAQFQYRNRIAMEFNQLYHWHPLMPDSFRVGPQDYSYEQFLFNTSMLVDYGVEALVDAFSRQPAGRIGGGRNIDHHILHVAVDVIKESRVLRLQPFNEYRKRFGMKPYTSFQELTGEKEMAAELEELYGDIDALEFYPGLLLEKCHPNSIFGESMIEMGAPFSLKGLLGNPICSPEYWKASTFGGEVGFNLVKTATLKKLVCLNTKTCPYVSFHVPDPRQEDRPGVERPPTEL

SMILES | IC50
CC(=O)Oc1cc(C)ccc1-c1cc(C(F)(F)F)nn1-c1ccc(S(C)(=O)=O)cc1 | > 100 µM
CC(=O)Oc1ccc(-c2cc(C(F)(F)F)nn2-c2ccc(S(N)(=O)=O)cc2)cc1 | > 100 µM
Cc1ccc(-c2cc(C(F)(F)F)nn2-c2ccc(S(N)(=O)=O)cc2)c(O)c1 | 36 µM
CC(=O)Oc1ccc(-c2cc(C(F)(F)F)nn2-c2ccc(S(C)(=O)=O)cc2)cc1 | 80.3 µM
CC(=O)Oc1cccc(-c2cc(C(F)(F)F)nn2-c2ccc(S(C)(=O)=O)cc2)c1 | > 100 µM
CC(=O)Oc1cc(F)ccc1-c1cc(C(F)(F)F)nn1-c1ccc(S(C)(=O)=O)cc1 | > 100 µM

Continued, values first:

IC50 | SMILES
> 100 µM | CC(=O)Oc1cc(C)ccc1-c1cc(C(F)(F)F)nn1-c1ccc(S(N)(=O)=O)cc1
> 100 µM | CC(=O)Oc1ccccc1-c1cc(C(F)(F)F)nn1-c1ccc(S(N)(=O)=O)cc1
> 100 µM | CC(=O)Oc1cccc(-c2cc(C(F)(F)F)nn2-c2ccc(S(N)(=O)=O)cc2)c1
> 100 µM | CC(=O)Oc1cc(-c2cc(C(F)(F)F)nn2-c2ccc(S(N)(=O)=O)cc2)ccc1C
0.7 µM | CC(=O)Oc1cc(F)ccc1-c1cc(C(F)(F)F)nn1-c1ccc(S(N)(=O)=O)cc1

system: Rattus norvegicus; assay: Antiinflammatory activity in rat assessed as inhibition of carrageenan-induced hind paw edema at 10 mg/kg, po measured after 3 hrs post dose; assay type: functional, organism-based; parameters: dose 10 mg/kg; conditions: not given; method in brief: as §1

SMILES | inhibition
Cc1ccc(-c2cc(C(F)(F)F)nn2-c2ccc(S(N)(=O)=O)cc2)c(O)c1 | inactive
CC(=O)Oc1cc(-c2cc(C(F)(F)F)nn2-c2ccc(S(C)(=O)=O)cc2)ccc1C | inactive

system: Rattus norvegicus; assay: Antiinflammatory activity in po dosed rat assessed as inhibition of carrageenan-induced hind paw edema measured after 3 hrs post dose; assay type: functional; conditions: not given; method in brief: as §1

SMILES | ED50
CC(=O)Oc1ccccc1C(=O)O [ASPIRIN] | 129 mg/kg
CC(C)Cc1ccc(C(C)C(=O)O)cc1 (centres undefined) [IBUPROFEN] | 67.4 mg/kg

same assay, conditions: Rattus norvegicus, po, 3 h; read-out: ED50

SMILES | ED50
CC(=O)Oc1cc(F)ccc1-c1cc(C(F)(F)F)nn1-c1ccc(S(N)(=O)=O)cc1 | 42.3 mg/kg
